DENV2 CPE rescue: inhibitors of DENV2 cytopathic effect | DENV2-infected cells, cytopathic effect rescue, plate reader | 1.7% of 350,000 active | AID 651640 | CPE inhibition, % at 9.99 µM; in the data active means CPE inhibition above about 20%, passing the limit was not always enough; inconclusive means no clear call, values can overlap the other calls; tested in BHK-21 cells
S100A4 inh HTS: inhibitors of human S100A4 binding to myosin IIA peptide. inhibition, % at 10.7 µM. P26447. AID 652163. 0.14% of 360,000 active. S100A4/TAMRA-MyoIIA peptide fluorescence polarization;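 active means mean inhibition of at least 70% across replicates, with every replicate also reaching that level; inconclusive means mean inhibition reaches 70% but some replicates fall short; inactive means mean inhibition below 70%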
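Compound dosing: one dose per compound; test system: human S100A4 monomer with TAMRA-labelled myosin IIA peptide; probe or stimulus: TAMRA-labelled myosin IIA heavy-chain peptide probe, 5 nM; medium: HEPES buffer with Ca2+, pH 7.2; schedule: 5 min incubation before reading; benchmarks: neutral control DMSO, positive control TFP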
Xi reactivation: activators of X-chromosome reactivation in mouse fibroblasts; XiGFP mouse fibroblasts, % GFP-positive cells imaging, 3 d; cells co-treated with 5-aza-dC sensitizer; scaled so ellipticine positive control = 100%; activation, % at 7.58 µM; 0.055% of 360,000 active;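 active means mean normalized replicate activation at least 10% and every replicate at or above 10%; inconclusive means only one of the two criteria met; inactive means mean below 10% and not all replicates reach 10%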
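System: 68-5-11 XiGFP fibroblast line | Buffer or medium: DMEM containing 5-aza-dC | Compound: Single point | Times: Compounds 3 days, fix/stain 15 min at room temperature | Benchmarks: Positive control ellipticine, 6 µM final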
E-selectin induc: E-selectin induction on HUVECs. HUVEC E-selectin immunofluorescence imaging; normalized: neutral wells 0, TNF-alpha wells 100. 0.37% of 260,000 active. activation, % at 7.58 µM;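 active means mean E-selectin-positive cell signal at least 10% of the positive control, reached in at least 60% of replicates, without over 20% cell loss; inconclusive means no rule given, readout overlaps actives, possibly toxicity-flagged; inactive means the rest, including those meeting only one limit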
Target sequence (P16581 whole entry, looked up): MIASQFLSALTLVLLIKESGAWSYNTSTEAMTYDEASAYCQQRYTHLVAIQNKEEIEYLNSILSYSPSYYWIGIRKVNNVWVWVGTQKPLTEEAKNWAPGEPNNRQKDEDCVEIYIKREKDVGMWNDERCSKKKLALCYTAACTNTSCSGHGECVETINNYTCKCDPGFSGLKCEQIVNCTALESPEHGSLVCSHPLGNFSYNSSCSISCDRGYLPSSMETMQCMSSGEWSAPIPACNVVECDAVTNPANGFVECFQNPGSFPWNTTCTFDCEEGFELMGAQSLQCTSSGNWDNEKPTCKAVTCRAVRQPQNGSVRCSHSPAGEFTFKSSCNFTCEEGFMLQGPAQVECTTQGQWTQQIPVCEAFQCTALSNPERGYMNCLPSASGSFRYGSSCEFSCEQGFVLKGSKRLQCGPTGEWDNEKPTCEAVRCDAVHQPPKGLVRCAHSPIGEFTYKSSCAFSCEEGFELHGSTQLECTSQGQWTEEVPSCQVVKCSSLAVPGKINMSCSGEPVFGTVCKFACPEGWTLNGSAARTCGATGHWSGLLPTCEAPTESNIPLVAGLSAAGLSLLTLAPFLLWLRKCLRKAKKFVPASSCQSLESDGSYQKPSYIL
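Material: HUVEC primary endothelial cells; Amount: 3,000 cells per well; Dosing: single concentration; Medium: EGM-2 growth medium on 0.1% gelatin-coated wells; Read-out basis: percent E-selectin-positive cells; Signal: immunofluorescence imaging; Control set: TNF-alpha, DMSO.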
A number is an active result; – = inactive; ? = inconclusive; · = no result given; ! = repeats disagree. Most compounds without a hit are left out; they make up all but 2% or so of the library.

SMILES	DENV2 CPE rescue	S100A4 inh HTS	Xi reactivation	E-selectin induc
C[C@@H]1CN([C@H](C)CO)C(=O)Cc2cc(NS(=O)(=O)c3ccccc3)ccc2O[C@H]1CN(C)Cc1ccccc1	–	–	–	–
C[C@H](CO)N1C[C@H](C)[C@@H](CN(C)Cc2ccccc2)OCCCC[C@H](C)Oc2ccc(NC(=O)NC3CCCCC3)cc2C1=O	–	–	–	–
COc1cccc(OC)c1-c1cnc(NC(C)=O)cn1	24	–	–	–
C=CCN(C(=O)c1csnn1)C(C(=O)NC1CCCCC1)c1ccccc1 (stereo not drawn)	–	–	–	31
Cc1noc(C)c1S(=O)(=O)Nc1ccc2c(c1)C(=O)N([C@@H](C)CO)C[C@@H](C)[C@@H](CN(C)C(=O)Nc1ccccc1)OCCCC[C@@H](C)O2	95	–	–	–
Cc1noc(C)c1NC(=O)Nc1cccc2c1O[C@@H](CN(C)S(=O)(=O)c1ccc(F)cc1)[C@@H](C)CN([C@@H](C)CO)C2=O	89.3	–	–	–
O=C(O)CC1C(=O)NCCN1Cc1cccs1 (stereo not drawn)	–	–	–	84.8
C[C@H](CO)N1C[C@H](C)[C@H](CN(C)S(=O)(=O)c2cccs2)Oc2ccc(NC(=O)Nc3ccccc3)cc2CC1=O	–	–	–	–
CCCNC(=O)C[C@@H]1C[C@@H]2c3cc(NC(=O)Nc4ccc(F)cc4)ccc3O[C@@H]2[C@H](CO)O1	–	–	–	–
O=[N+]([O-])c1cc(S(=O)(=O)O)cc([N+](=O)[O-])c1NN(c1ccccc1)c1ccccc1	–	–	–	56
C[C@H](CO)N1C[C@H](C)[C@@H](CN(C)CC2CCCCC2)Oc2ccc(NC(=O)C3CCCCC3)cc2C1=O	23	–	–	·
CC1=C(C(=O)N(C)C)CC(CC(=O)NCC2CCCCC2)C(=O)N1CCCN1CCCC1=O (stereo not drawn)	–	–	–	·
Cc1ccccc1CN1CCN(S(=O)(=O)c2ccc(Cl)s2)CC1	–	–	–	290.4
Cc1cc(C)c(-c2csc(NC(=O)C3=NN(c4ccccc4)C(=O)CC3)n2)c(C)c1	·	–	–	·
CCC(=O)OCCNc1cc(Sc2nc3ccccc3[nH]2)c2nonc2c1[N+](=O)[O-]	·	·	16.2	·
Cc1ccc(S(=O)(=O)N(C)C[C@H]2Oc3ccc(NC(=O)Nc4ccccc4)cc3CC(=O)N([C@H](C)CO)C[C@@H]2C)cc1	–	–	23	·
C[C@@H]1CN([C@@H](C)CO)C(=O)c2cccc(NS(=O)(=O)c3ccc(Cl)cc3)c2O[C@@H]1CN(C)Cc1ccc(C(=O)Nc2ccccc2N)cc1	–	–	–	–
CO[C@H]1CN(C)C(=O)c2cc(NC(=O)Nc3ccc(Cl)c(Cl)c3)ccc2OC[C@@H](C)NC[C@H]1C	·	·	–	–
COc1ccc(-c2ccc([C@@H]3[C@H](CO)N4CCCCN(C(=O)NC(C)C)C[C@@H]34)cc2)cc1	64	–	–	–
CCOc1cc(CN2CCN(S(=O)(=O)Cc3ccccc3)CC2)ccc1OC	–	–	–	–
CC(C)OC(=O)c1ccc(NCc2cc(O)ccc2O)cc1	51.4	–	–	–
CCC(=O)Nc1ccc2c(c1)OC[C@@H](C)N(C(=O)C1CC1)C[C@H](C)[C@H](OC)CN(C)C2=O	36.1	–	–	–
CC(C)NC(=O)N(C)C[C@@H]1Oc2ccc(NS(=O)(=O)c3cccs3)cc2CC(=O)N([C@H](C)CO)C[C@H]1C	–	–	–	–
O=C(C[C@H]1CC[C@@H]2[C@H](COC[C@H](O)CN2S(=O)(=O)c2ccccc2)O1)NCCN1CCCC1	28	–	–	–
Nc1ccc(-c2cc3ccccc3c(=O)o2)cc1	67	–	–	·
SMILES	DENV2 CPE rescue	S100A4 inh HTS	Xi reactivation	E-selectin induc
CC1(C(=O)NS(=O)(=O)c2cccs2)CCN1C(=O)c1ccccc1CCc1ccccc1 (stereo not drawn)	–	–	–	–
Brc1ccc(-c2noc(CCc3ccccc3)n2)o1	56	–	–	–
CCOC(=O)c1[nH]ncc1CN1CCc2ccc(NC(=O)C3CCCO3)cc2C1 (stereo not drawn)	–	–	–	–
COc1cccc(NC(=O)N2CC(=O)N3[C@H](C2)[C@@H](c2ccc(C#CC4CCCC4)cc2)[C@@H]3CO)c1	38	–	–	–
O=C(NC[C@@H]1[C@H](c2ccccc2)[C@H](CO)N1C(=O)Cc1cccnc1)C1CCC1	–	·	–	–
COc1ccc(N)cc1NC(=O)CN1CCCC1	–	–	–	·
O=C(O)c1ccc2c(c1)C(=O)N(Cc1ccco1)C2=O	–	–	–	·
Cc1noc(C)c1NC(=O)Nc1cccc2c1O[C@H](CN(C)S(=O)(=O)c1ccc(F)cc1)[C@H](C)CN([C@@H](C)CO)C2=O	–	–	–	–
COc1ccc(S(=O)(=O)N(C)C[C@H]2OCCCC[C@H](C)Oc3ccc(NC(=O)CCCN(C)C)cc3C(=O)N([C@H](C)CO)C[C@H]2C)cc1	38.2	–	–	–
COc1ccc(COc2ccccc2C(N)=O)cc1F	–	–	–	·
Cc1ccc(Cn2cc(CN3CC(N(C)C)CS3(=O)=O)nn2)cc1 (stereo not drawn)	23.0	–	–	–
CCc1ccc(C(C(=O)NC2CCCCC2)N(C(=O)c2csnn2)C2CC2)cc1 (stereo not drawn)	–	–	–	39
COc1ccc2ccccc2c1-c1sc(Nc2ccccc2)n[n+]1-c1ccc(F)cc1	51.5	–	–	·
O=C(C[C@H]1CC[C@H]2[C@@H](COC[C@H](O)CN2C(=O)Nc2ccc(F)cc2)O1)NC1Cc2ccccc2C1	43	–	–	–
CCCC(=O)OCCNc1cc(SCc2ccco2)c2nonc2c1[N+](=O)[O-]	·	·	–	·
COc1ccc(OCCC(=O)OCC(=O)NC(=O)NC2CCCCC2)cc1	–	–	–	–
Cc1cc(C)c(NC(=S)NC(NC(=O)c2ccccc2)C(Cl)(Cl)Cl)c(C)c1 (stereo not drawn)	·	·	–	·
COc1ccc2o/c(=N\O)c(C(=O)Nc3ccc(C)cc3)cc2c1	25	–	–	–
CN1CCN(S(=O)(=O)c2cccs2)CC1	34	–	–	–
